# The source made the active and inactive calls. No cut-off for these calls is given here.
# Experiments:
# [1] = target: T1, Toll-like receptor 8 (Homo sapiens) (UniProt Q9NR97); assay: (§1) Inhibition of human TLR8 expressed in HEK-Blue cells assessed as inhibition of R848-induced NF-kappaB activation measured after 24 hrs by quanti-blue based SEAP reporter gene assay; format: cell-based
# T1 sequence (whole entry): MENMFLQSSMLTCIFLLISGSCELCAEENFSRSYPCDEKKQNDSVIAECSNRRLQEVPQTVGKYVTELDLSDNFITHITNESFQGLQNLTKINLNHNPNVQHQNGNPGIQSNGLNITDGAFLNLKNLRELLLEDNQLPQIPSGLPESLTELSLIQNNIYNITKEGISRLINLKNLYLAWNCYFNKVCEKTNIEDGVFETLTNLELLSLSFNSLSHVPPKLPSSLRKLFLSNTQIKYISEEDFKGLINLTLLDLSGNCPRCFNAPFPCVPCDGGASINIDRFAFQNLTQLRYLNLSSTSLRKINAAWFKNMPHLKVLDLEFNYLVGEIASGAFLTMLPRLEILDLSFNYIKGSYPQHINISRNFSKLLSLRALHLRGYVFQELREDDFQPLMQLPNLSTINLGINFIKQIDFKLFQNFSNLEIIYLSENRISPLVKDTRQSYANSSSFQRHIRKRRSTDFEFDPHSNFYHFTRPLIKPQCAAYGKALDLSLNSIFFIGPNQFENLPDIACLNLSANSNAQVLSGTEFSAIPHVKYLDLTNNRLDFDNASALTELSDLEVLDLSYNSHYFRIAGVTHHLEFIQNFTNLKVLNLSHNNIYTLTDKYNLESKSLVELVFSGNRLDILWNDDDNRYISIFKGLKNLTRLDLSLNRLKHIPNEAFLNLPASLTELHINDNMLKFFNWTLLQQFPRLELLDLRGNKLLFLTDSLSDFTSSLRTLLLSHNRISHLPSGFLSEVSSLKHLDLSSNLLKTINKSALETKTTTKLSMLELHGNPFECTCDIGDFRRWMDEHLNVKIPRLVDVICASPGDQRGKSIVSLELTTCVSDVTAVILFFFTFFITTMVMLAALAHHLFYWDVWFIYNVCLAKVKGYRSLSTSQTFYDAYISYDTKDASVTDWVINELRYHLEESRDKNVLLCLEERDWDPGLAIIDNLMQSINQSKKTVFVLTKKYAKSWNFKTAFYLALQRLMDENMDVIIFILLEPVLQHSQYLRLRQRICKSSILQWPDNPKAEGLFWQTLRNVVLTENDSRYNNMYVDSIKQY
# [2] = target: T2, Toll-like receptor 8 (Homo sapiens, UniProt Q9NR97); assay: as §1; format: cell-based
# T2 sequence (Q9NR97 whole entry): T1 sequence (whole entry)
# [3] = target: Toll-like receptor 3 (Homo sapiens) (UniProt O15455); assay: Inhibition of human TLR3 expressed in HEK-Blue cells assessed as inhibition of poly(I/C)-induced NF-kappaB activation at 20 uM measured after 24 hrs by quanti-blue based SEAP reporter gene assay; format: cell-based
# Toll-like receptor 3 (Homo sapiens), sequence (O15455 whole entry): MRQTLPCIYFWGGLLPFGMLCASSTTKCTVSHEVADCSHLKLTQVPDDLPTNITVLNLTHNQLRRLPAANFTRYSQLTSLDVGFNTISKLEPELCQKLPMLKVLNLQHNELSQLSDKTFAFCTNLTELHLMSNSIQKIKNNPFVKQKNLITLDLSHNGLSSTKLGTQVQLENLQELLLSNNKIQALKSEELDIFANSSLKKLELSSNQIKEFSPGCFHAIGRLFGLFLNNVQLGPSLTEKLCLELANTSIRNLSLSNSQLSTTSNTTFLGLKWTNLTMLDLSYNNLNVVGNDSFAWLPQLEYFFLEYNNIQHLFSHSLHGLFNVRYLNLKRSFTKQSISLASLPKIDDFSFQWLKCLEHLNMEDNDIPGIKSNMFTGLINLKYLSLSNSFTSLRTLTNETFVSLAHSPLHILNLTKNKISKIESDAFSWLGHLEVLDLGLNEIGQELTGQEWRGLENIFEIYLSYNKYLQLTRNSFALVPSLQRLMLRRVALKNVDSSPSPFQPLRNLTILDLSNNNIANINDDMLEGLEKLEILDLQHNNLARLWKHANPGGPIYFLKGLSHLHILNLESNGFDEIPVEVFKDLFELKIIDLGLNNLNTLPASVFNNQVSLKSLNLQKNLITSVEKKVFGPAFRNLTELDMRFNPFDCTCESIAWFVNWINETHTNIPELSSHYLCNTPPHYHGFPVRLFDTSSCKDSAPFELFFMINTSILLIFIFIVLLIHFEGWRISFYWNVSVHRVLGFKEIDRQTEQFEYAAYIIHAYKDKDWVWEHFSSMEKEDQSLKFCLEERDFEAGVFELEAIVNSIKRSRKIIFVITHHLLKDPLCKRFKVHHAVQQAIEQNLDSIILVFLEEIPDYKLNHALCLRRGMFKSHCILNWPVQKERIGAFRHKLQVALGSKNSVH
# Method in brief: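 HEK-Blue SEAP format: 4 × 10⁴ cells/well in DMEM with ligand plus compound, 24 h at 37 °C. Supernatant mixed with QUANTI-Blue up to 1 h, then A620 read. Ligands: Pam3CSK4 100 ng/mL (TLR1/2), Pam2CSK4 100 ng/mL (TLR2/6), poly(I:C) 5 µg/mL (TLR3), LPS 20 ng/mL (TLR4), flagellin 50 ng/mL (TLR5), R848 1 µg/mL (TLR7), R848 2 µg/mL (TLR8), ODN2006 0.5 µM (TLR9). Mean ± s.d.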
# [4] = target: T1, Toll-like receptor 8 (Homo sapiens); assay: Inhibition of TLR8 in human monocytes assessed as reduction in R848-induced TRAF3 expression measured after 2 hrs by Western blot analysis; format: cell-based
# Method in brief: (§2)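 Monocyte cell lines, 2 × 10⁶/well, differentiated with PMA 100 ng/mL for 24 h. After washes, cells in unsupplemented RPMI received R848 1 µg/mL with varying compound concentrations for 2 h. Nuclear/cytoplasmic fractions extracted and resolved on 10% SDS-PAGE. Blots probed for p65, TRAF3 and p-IRAK4 (1:1000); lamin A/C (nuclear) and β-actin (cytoplasmic) as loading controls.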
# [5] = target: T1, Toll-like receptor 8 (Homo sapiens); assay: Inhibition of TLR8 in human monocytes assessed as reduction in R848-induced p65 nuclear translocation up to 5 uM measured after 2 hrs by Western blot analysis; format: cell-based; method in brief: as §2
# [6] = target: T1, Toll-like receptor 8 (Homo sapiens); assay: Inhibition of TLR8 in human monocytes assessed as reduction in R848-induced TNFalpha production measured after 24 hrs by ELISA; format: cell-based
# Method in brief: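 Human monocyte cell lines in RPMI 1640 with 10% FBS and 0.05 mM 2-mercaptoethanol, 1 × 10⁶/well, 24 h. After PBS washes, fresh RPMI added with R848 1 µg/mL and varying compound concentrations for 24 h. Supernatant TNF-α, IL-6 and IL-1β measured by ELISA.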
# [7] = target: T3, Toll-like receptor 7 (Homo sapiens) (UniProt Q9NYK1); assay: Effect on TLR7-mediated signaling in human PBMC assessed as change in basal TNFalpha secretion up to 20 uM measured after 24 hrs by ELISA
# T3 sequence (whole entry): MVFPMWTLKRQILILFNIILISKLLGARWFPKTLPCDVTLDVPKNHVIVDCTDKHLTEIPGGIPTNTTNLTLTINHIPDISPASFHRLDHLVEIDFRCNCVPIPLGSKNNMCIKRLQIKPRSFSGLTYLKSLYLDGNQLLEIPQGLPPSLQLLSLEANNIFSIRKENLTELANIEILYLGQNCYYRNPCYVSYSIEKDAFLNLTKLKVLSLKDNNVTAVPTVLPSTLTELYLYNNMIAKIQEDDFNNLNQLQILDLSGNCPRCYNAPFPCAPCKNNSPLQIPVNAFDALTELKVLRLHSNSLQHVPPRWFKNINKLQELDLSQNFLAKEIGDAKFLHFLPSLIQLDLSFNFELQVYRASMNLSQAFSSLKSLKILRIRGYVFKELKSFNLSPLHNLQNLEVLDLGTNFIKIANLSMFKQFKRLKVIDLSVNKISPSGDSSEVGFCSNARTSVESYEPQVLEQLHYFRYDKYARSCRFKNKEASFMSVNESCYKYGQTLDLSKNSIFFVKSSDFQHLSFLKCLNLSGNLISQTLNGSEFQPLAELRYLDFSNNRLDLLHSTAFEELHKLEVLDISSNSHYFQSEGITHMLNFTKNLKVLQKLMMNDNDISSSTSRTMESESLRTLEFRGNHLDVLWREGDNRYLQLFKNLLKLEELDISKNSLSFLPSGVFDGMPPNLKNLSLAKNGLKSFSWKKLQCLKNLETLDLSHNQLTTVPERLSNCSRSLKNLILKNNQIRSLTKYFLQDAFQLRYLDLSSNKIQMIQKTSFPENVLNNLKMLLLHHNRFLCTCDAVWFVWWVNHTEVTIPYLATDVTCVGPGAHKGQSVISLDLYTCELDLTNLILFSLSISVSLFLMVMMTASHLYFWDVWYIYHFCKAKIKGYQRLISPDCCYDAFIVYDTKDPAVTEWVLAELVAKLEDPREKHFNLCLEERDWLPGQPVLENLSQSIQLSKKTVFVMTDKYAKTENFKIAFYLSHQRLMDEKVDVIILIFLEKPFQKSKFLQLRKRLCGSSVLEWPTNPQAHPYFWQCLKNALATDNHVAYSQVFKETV
compound,measurement,setting,value
CSc1nnc(CCCO)n1-c1cc(C)c(C)c(C)c1,inhibition,[1],Dose-dependent effect
same,IC50,[2],0.03 µM
same,inhibition,[3],inactive
same,inhibition,[4],Dose-dependent effect
same,inhibition,[5],Active
same,inhibition,[6],Dose-dependent effect
same,Activity,[7],inactive

# From ChEMBL document CHEMBL4354873, “Rationally Designed Small-Molecule Inhibitors Targeting an Unconventional Pocket on the TLR8 Protein-Protein Interface” (J Med Chem, 2020)
